PubChem BioAssay AID2237 (Johns Hopkins Ion Channel Center, 2010)
Hit rate of the full screen: of about 310,000 compounds, about 1,500 (0.48%) were called active. The sample holds actives, similar compounds and a random draw of the others, so the mix is not that of the screen.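 The calls were made as follows: active = B-score above 5 SD of library B-scores, and initial fluorescence ratio not above library mean plus 5 SD; inactive = the rest.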

Each molecule was assayed against Short transient receptor potential channel 4 (Mus musculus) (UniProt Q9QUQ5) (assay: activators of mouse TRPC4 channel, primary screen, Fluo4 calcium, HEK293 TRPC4beta/mu-opioid cells (AID 2237;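 as to B-score: positive B-score marks a calcium rise read as TRPC4 activation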)). Details: Fluo4 calcium fluorescence, at 10 µM; stronger effect = higher value.
Short transient receptor potential channel 4 (Mus musculus), sequence (Q9QUQ5 whole entry, looked up): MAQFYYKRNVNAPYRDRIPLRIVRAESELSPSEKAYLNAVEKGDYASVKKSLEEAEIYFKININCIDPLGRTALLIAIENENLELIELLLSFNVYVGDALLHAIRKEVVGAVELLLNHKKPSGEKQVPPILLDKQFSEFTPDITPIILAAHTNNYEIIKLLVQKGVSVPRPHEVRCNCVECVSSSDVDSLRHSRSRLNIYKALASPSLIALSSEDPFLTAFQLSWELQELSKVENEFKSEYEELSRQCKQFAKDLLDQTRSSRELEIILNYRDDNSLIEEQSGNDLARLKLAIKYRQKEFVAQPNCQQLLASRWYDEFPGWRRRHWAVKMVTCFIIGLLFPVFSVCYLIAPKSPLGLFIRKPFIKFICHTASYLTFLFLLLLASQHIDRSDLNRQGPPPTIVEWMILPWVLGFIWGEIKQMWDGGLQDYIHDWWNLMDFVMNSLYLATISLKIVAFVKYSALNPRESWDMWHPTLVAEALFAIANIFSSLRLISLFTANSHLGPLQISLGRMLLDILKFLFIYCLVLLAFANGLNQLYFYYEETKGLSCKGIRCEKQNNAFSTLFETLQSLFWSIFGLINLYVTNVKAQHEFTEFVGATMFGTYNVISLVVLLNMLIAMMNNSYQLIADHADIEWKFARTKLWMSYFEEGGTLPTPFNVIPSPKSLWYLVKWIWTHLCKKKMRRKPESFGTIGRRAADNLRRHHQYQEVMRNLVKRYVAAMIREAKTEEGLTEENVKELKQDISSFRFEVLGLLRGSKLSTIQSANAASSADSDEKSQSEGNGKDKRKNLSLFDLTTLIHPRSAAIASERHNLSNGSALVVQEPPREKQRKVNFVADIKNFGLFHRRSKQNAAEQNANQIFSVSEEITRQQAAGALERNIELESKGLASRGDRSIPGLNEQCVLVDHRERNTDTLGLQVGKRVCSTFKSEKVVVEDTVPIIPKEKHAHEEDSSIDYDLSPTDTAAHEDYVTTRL
Procedure, shortened: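 Assay system: HEK293 cells stably co-expressing mouse TRPC4beta and mu-opioid receptor / Timing: Fluo4 dye loading 45 min at room temperature, 110 s recording / Signal: Fluo4 calcium-sensitive dye fluorescence, kinetic, 1 Hz baseline / Read-out: integrated baseline-normalised fluorescence ratio, converted to per-well B score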
For `CC(=O)N(C1=NCCCS1)c1ccccc1F`, the B-score was 44 (active). With `COc1ccccc1N=C1SCCCN1C` the B-score was “inactive”. `C/C(=N/O)c1ccc2ccc3ccccc3c2c1` was tested, and the B-score was “inactive”. For `Cn1c(C(=O)N2CCC(C(=O)N3CCC4(CC3)OCCO4)CC2)cc2sccc21`, the B-score was “inactive”. In the case of `CCCCCCCCCCCCn1ccc(=N)cc1`, the B-score is reported as “inactive”. `C[N+]1(C)CCOC(O)(c2ccc(-c3ccc(C4(O)C[N+](C)(C)CCO4)cc3)cc2)C1` (stereo not given) was tested, and the B-score was “inactive”. For `Cc1ccnc(-n2c(C)cc(/C=C3\C(=O)NC(=S)N(C)C3=O)c2C)c1`, the B-score was “inactive”. For `COc1ccccc1C1=NCc2nnc(CSC)n2-c2ccc(Cl)cc21`, the B-score was “inactive”. With `c1ccc2sc(N3CCNCC3)nc2c1` the B-score was 173 (active). `COc1ccc(C(=O)C2CCCN(Cc3ccc(C)s3)C2)cc1OC` (stereo not given) was tested, and the B-score was “inactive”. With `CCC1(C)CC(CCNCc2ccc(N(C)C)cc2)(c2ccc(F)cc2)CCO1` (stereo not given) the B-score was 114 (active). With `COc1ccc(CNCCc2ccc3c(c2)OCO3)c(OC)c1OC` the B-score was “inactive”. With `COc1ccc(N=Cc2c(O)n(C)c(=O)[nH]c2=O)cc1` the B-score was “inactive”. `CCCCC(=O)N/N=C/c1c(O)n(CC)c(=S)n(CC)c1=O` was tested, and the B-score was 103 (active). In the case of `COc1cc(OC)cc(C2(C#N)CCN(C)CC2)c1`, the B-score is reported as “inactive”. In the case of `CSc1ccc(C(=O)C2CCCN(Cc3ccn[nH]3)C2)cc1` (stereo not given), the B-score is reported as 52 (active). `COC(=O)C1=C(c2cc3ccccc3s2)C[C@@H]2CC[C@H]1N2C(=O)NCc1cccc2ccccc12` was tested, and the B-score was “inactive”. With `CC1C2Cn3c(nc4ccccc43)C1N(C)O2` (stereo not given) the B-score was “inactive”. `COC(=O)C1=C(c2cc3ccccc3s2)C[C@@H]2CC[C@H]1N2C(=O)NCCO` was tested, and the B-score was 72 (active). `CN(C)C(=O)Oc1ccc(NC(=O)N2CCOCC2)cc1` was tested, and the B-score was “inactive”. `O=C(c1cc2nc(-c3ccccc3)cc(-c3ccccc3)n2n1)N1CCC2(CC1)OCCO2` was tested, and the B-score was “inactive”. For `C=CCN1C(=O)C2(C(C(=O)OCC)=C(N)Oc3c2c(=O)oc2ccccc32)c2ccccc21` (stereo not given), the B-score was “inactive”. For `COC(=O)C1=C(c2ccccc2)C[C@@H]2CC[C@H]1N2C(=O)N1CCCCC1`, the B-score was “inactive”. For `CC(=C1C(=O)c2ccccc2C1=O)N1CCN(CCN=Cc2c(O)n(C)c(=O)n(C)c2=O)CC1`, the B-score was “inactive”. In the case of `COc1ccc2c(c1O)-c1cccc3c1[C@@H](C2)N(C)CC3`, the B-score is reported as “inactive”. In the case of `COC(=O)C1=C(c2cc3ccccc3s2)C[C@@H]2CC[C@H]1N2C(=O)NC(C)C`, the B-score is reported as “inactive”. With `COc1ccc(CNCCc2c[nH]c3ccccc23)cc1OC` the B-score was 88 (active). `Cc1nc2ccccc2c(=O)n1-c1ccc(Cl)cc1Cl` was tested, and the B-score was “inactive”. `O=c1c2ccccc2nc(-c2ccc(Cl)cc2Cl)n1-c1ccncc1` was tested, and the B-score was “inactive”. For `Cc1nc2ccccn2c1P(=S)(N1CCCCC1)N1CCCCC1`, the B-score was 87 (active). For `CCCCC(=O)N/N=C/c1c(O)n(-c2ccccc2)c(=O)[nH]c1=O`, the B-score was “inactive”. `CCCCC(=O)N/N=C/c1c(O)n(CCC2=CCCCC2)c(=O)[nH]c1=O` was tested, and the B-score was “inactive”. With `c1ccc(CCNC2CCCCCC2)cc1` the B-score was “inactive”. With `Cc1ccc(CN2CCCC(C(=O)c3ccc4c(c3)OCO4)C2)cc1C` (stereo not given) the B-score was “inactive”. In the case of `c1ccc(CCN2CCC3(CC2)OCCO3)cc1`, the B-score is reported as “inactive”. `N#Cc1ccc(Cn2cc(C(=O)c3ccco3)c3ccccc32)cc1` was tested, and the B-score was “inactive”. In the case of `O=C1NC(=O)C(C/C=C/c2ccccc2)C(=O)N1`, the B-score is reported as “inactive”. With `CCN1CCN(c2nc3c(c(=O)[nH]2)CCC3)CC1` the B-score was “inactive”. For `CN(C)CCN(CC1CCCN(Cc2ccccc2F)C1)C(=O)Cc1ccc(F)c(F)c1` (stereo not given), the B-score was “inactive”. In the case of `CCN(CC)C(=O)c1ccc(NC(=O)c2cc(-n3cnnc3)ccc2Cl)cc1`, the B-score is reported as “inactive”. For `CCN(CC)CCOC(=O)c1cc2cc(COC)ccc2o1`, the B-score was “inactive”. For `c1cncc(CNCCc2c[nH]c3ccccc23)c1`, the B-score was “inactive”. In the case of `c1ccc2sc(C3CCCNC3)nc2c1` (stereo not given), the B-score is reported as 159 (active). `CC(=NC1CCN(Cc2ccccc2)CC1)c1c(O)n(C)c(=O)n(C)c1=O` was tested, and the B-score was “inactive”. In the case of `Cc1ccc(Cn2nnnc2CN2CCC(n3nnc4ccccc43)CC2)cc1`, the B-score is reported as “inactive”.
